Assay [1] relates to MEF. The assay can be described thus: Downregulation of Gli transcription in Sufu-/- MEF cells by immunoblot analysis. The note with it: Mus musculus. It is filed as functional, cell-based. The gist of the method: (§1)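 Sufu−/− MEFs exposed to DMSO or 1 uM of JQ1, GDC-0449, LDE225 or SANT-1; RIPA lysis 30min on ice, cleared 13000rpm 15min 4°C; SDS-PAGE immunoblot with anti-GLI1, β-tubulin as loading control.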
(In general: Immunoblotting shows a protein as a band on a membrane.)

Assay [2] addresses Bromodomain-containing protein 4 (Mus musculus) (UniProt Q9ESU6). The assay can be described thus: Inhibition of BRD4 in mouse Hh-Light2 cells assessed as inhibition in Gli1 protein level by immunoblot analysis.
Assay [3] has as its target Zinc finger protein GLI2 (Homo sapiens) (UniProt P10070). The assay can be described thus: Inhibition of human GLI2 expressed in Hh-Light2 cells assessed as reduction in Gli1 mRNA expression level by qRT-PCR analysis. It is filed as cell-based. The method in brief: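 Hh-Light2 cells transiently transfected (Turbofect) with full-length murine HA-Gli2-FL or N-terminally truncated human Myc-GLI2-DN; drugs (1 uM JQ1, GDC-0449, LDE225 or SANT-1) added 24hr post-transfection; Gli1 mRNA by SYBR Green qRT-PCR; mean of triplicates ± SD.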
Background: Quantitative PCR measures a nucleic acid by following its amplification.

Assay [4] concerns the target Bromodomain-containing protein 4 (Mus musculus) (UniProt Q9ESU6). The assay can be described thus: Inhibition of BRD4 in mouse Hh-Light2 cells assessed as Gli1 mRNA level by qRT-PCR analysis.
Assay [5] has as its system MEF. The assay can be described thus: Downregulation of Gli1 protein expression in Sufu-/- MEF cells by immunoblot analysis. The assay is classed as functional, cell-based. The following applies: Mus musculus. The method in brief: as §1

Calls of active or inactive are those of the source. No cut-off for these calls is given here.

The values that follow come from ChEMBL document CHEMBL5712072, “Epigenetic targeting of Hedgehog pathway transcriptional output through BET bromodomain inhibition” (Nat Med, 2014).

Chain of Zinc finger protein GLI2 (Homo sapiens) (P10070 whole entry, the tested form may be a part): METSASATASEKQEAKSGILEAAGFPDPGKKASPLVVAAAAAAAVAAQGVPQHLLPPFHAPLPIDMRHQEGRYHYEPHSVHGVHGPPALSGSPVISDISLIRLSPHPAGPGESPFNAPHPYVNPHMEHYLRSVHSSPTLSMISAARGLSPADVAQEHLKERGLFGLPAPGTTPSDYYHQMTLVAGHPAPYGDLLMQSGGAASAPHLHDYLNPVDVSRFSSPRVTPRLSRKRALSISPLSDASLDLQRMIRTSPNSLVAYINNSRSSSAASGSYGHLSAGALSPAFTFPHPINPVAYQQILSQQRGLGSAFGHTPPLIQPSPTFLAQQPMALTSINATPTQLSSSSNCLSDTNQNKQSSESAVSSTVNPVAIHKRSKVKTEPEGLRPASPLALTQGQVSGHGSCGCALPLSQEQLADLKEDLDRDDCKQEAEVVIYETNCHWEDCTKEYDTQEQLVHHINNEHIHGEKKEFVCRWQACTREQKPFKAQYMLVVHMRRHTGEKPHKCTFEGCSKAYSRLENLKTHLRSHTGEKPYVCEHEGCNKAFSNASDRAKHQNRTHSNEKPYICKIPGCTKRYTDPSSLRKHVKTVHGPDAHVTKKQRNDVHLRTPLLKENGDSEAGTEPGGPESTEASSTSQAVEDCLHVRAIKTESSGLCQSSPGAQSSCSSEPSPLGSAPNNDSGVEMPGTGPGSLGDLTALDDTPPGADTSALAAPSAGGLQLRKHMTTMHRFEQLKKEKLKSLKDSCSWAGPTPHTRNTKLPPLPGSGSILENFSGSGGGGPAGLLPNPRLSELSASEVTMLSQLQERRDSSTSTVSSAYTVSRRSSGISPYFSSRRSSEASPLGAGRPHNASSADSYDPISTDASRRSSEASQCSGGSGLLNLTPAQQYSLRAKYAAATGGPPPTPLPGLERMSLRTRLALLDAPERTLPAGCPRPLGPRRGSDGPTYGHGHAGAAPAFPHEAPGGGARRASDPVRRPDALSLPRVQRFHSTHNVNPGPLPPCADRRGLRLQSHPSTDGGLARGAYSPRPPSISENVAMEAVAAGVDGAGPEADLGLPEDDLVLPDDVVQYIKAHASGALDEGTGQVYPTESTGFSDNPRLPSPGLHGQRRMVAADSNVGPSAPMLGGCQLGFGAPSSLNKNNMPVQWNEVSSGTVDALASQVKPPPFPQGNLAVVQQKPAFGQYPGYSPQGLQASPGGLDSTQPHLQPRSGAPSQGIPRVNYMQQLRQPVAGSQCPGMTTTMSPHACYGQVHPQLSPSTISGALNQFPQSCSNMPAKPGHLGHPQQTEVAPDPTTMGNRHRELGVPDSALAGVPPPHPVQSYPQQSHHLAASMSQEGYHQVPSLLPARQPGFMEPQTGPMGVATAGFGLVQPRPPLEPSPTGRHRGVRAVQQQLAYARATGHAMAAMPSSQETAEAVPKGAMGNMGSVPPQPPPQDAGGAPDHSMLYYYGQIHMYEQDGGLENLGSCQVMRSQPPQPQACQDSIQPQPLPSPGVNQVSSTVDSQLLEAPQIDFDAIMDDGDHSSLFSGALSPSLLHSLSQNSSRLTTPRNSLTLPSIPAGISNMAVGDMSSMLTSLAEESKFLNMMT

Turning to `Cc1nn(-c2ccccc2)c(C)c1/C=N/N1CCN(Cc2ccccc2)CC1`, the result in the assay on MEF [1] and in the assay with MEF [5] was inactive. In addition, the inhibition entry in assay [2] and in assay [4] was “Active” in each case. Besides, the inhibition entry in assay [3] is “inactive”.
